Results taken from paper PMC5808564 (ChemMedChem, 2017).
Like-named read-outs stand apart in the source and are kept apart here.

What was measured:
[1] = target: recombinant T. brucei hexokinase 1 (rTbHK1) (Trypanosoma brucei, UniProt Q38C42); experiment: biochemical; format: biochemical
[2] = test system: T. brucei bloodstream form (BSF) parasites (cell line 90-13, a 427 strain); experiment: microbe, parasite or virus in culture; format: cell-based, Trypanosoma brucei; conditions: for % T. brucei BSF growth inhibition (10 μM): 10 μM compound; for % T. brucei BSF growth inhibition (10 μM) / inhibition at 10 µM: BLD = below level of detection; for T. brucei BSF potency (LD50 ± SEM): 3-day growth, n ≥ 3; for inhibition at 10 µM: Trypanosoma brucei, A-427, read-out: % T. brucei BSF growth inhibition (10 μM), 10 μM compound
IMR-90 human cells = experiment: Human cell line toxicity testing; format: cell-based
[3] = target: T1, human HK 4 (human glucokinase, hGlk) (Homo sapiens, UniProt P35557); experiment: Specificity assay against human glucokinase; format: biochemical; conditions: for % hGlk inhibition (10 μM): 10 μM compound, BLD = below level of detection; for inhibition at 10 µM: read-out: % hGlk inhibition (10 μM)
T1 sequence (P35557 1-465): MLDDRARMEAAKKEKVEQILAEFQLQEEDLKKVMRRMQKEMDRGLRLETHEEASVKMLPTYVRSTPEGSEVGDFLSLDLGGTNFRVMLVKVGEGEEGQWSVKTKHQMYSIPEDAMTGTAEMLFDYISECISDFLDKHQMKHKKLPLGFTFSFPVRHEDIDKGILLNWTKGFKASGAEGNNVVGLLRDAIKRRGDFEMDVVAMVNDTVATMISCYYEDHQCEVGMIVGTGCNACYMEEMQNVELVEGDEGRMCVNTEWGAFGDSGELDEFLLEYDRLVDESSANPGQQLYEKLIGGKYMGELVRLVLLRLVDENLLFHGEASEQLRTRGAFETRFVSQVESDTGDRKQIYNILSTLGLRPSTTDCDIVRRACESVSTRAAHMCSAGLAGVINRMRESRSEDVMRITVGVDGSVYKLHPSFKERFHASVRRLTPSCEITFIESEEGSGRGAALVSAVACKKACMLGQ
Outline: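 Uses human hexokinase 4 (glucokinase; GenBank BC001890). Activity is read through a coupled reaction in which glucose-6-phosphate dehydrogenase converts the glucose-6-phosphate formed to 6-phosphogluconate. The coincident NADPH formation is followed at 340 nm.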

[4] = read-out: rTbHK1 potency (IC50 ± SEM), average of n ≥ 3 experiments
[5] = read-out: IMR90 toxicity (EC50), IMR-90 cells, 44-46 h
[6] = Homo sapiens, IMR-90, read-out: IMR90 toxicity (EC50)

Row | Molecule | IC50 [1, 4] | activity on whole T. brucei BSF parasites (in words) [2] | EC50 (IMR-90 human cells; [5]) | aqueous solubility (PBS buffer, pH 7.4) | % hGlk inhibition (10 μM) [3] | % T. brucei BSF growth inhibition (10 μM) [2] | T. brucei BSF potency (LD50 ± SEM) [2] | inhibition at 10 µM [3] | IC50 [1] | inhibition at 10 µM [2] | EC50 (IMR-90 human cells; [6])
1 | 4-methoxybenzamidochlorobenzoic acid [Compound 1] | 9.1 µM | no appreciable activity | > 25 µM | > 274.3 μM |  |  |  |  |  |  | 
2 | CN(C)c1ccc(-c2cc(C(=O)O)c(NC(=O)c3ccc(C(C)(C)C)cc3)cc2Cl)cc1 [Compound 4l] | > 10 µM |  | > 25 µM |  | 27.8 ± 1.7% | 58.0 ± 4.0% | 6.0 ± 0.2 µM |  |  |  | 
3 | CN(C)c1cccc(-c2cc(C(=O)O)c(NC(=O)c3ccc(C(C)(C)C)cc3)cc2Cl)c1 [Compound 4m] |  |  |  |  |  |  |  | 43.7 ± 4.1% | 4 ± 0.32 µM | 82.8 ± 0.2% | > 25 µM
4 | CC(C)(C)c1ccc(C(=O)Nc2cc(Cl)c(-c3ccc(F)cc3)cc2C(=O)O)cc1 [Compound 4n] | 2.44 ± 0.08 µM |  | > 25 µM |  | 15.1 ± 2.6% | 76.7 ± 10.4% | 3.1 ± 0.7 µM |  |  |  | 
5 | CC(C)(C)c1ccc(C(=O)Nc2cc(Cl)c(-c3cccc(F)c3)cc2C(=O)O)cc1 [Compound 4o] | 4.6 ± 0.32 µM |  | > 25 µM |  | 16.1 ± 8.7% | 93.7 ± 2.6% | 1.8 ± 0.3 µM |  |  |  | 
6 | CC(C)(C)c1ccc(C(=O)Nc2cc(Cl)c(-c3ccccc3F)cc2C(=O)O)cc1 [Compound 4p] | 2.08 ± 0.07 µM |  | > 25 µM |  | 24.5 ± 2.5% | 92.8 ± 2.0% | 5.2 ± 0.9 µM |  |  |  | 
7 | CC(C)(C)c1ccc(C(=O)Nc2cc(Cl)c(-c3cccc(Cl)c3)cc2C(=O)O)cc1 [Compound 4q] |  |  |  |  |  |  |  | 30.9 ± 3.5% | 2.7 ± 0.05 µM | 90.7 ± 1.8% | > 25 µM
8 | CC(C)(C)c1ccc(C(=O)Nc2cc(Cl)c(-c3ccc(C(=O)O)cc3)cc2C(=O)O)cc1 [Compound 4r] | 3.5 ± 0.33 µM |  | > 25 µM |  | 3.5 ± 7.1% | 51.0 ± 14.3% |  |  |  |  | 
9 | CC(C)(C)c1ccc(C(=O)Nc2cc(Cl)c(-c3ccncc3)cc2C(=O)O)cc1 [Compound 4s] | > 10 µM |  | > 25 µM |  | 15.1 ± 3.2% | 99.7 ± 1.4% | 3.5 ± 0.6 µM |  |  |  | 
10 | CC(C)(C)c1ccc(C(=O)Nc2cc(Cl)c(-c3cccs3)cc2C(=O)O)cc1 [Compound 4u] |  |  |  |  |  |  |  | 12.5 ± 1.3% | 0.47 ± 0.15 µM | 69.1 ± 5.8% | > 25 µM
11 | CC(C)(C)c1ccc(C(=O)Nc2cc(Cl)c(-c3ccsc3)cc2C(=O)O)cc1 [Compound 4v] |  |  |  |  |  |  |  | 24.8 ± 1% | 0.33 ± 0.03 µM | 68.5 ± 2.1% | > 25 µM
12 | CC(C)(C)c1ccc(C(=O)Nc2cc(Cl)c(-c3ccco3)cc2C(=O)O)cc1 [Compound 4w] |  |  |  |  |  |  |  | 10.4 ± 2.1% | 0.42 ± 0.02 µM | 59 ± 8.2% | > 25 µM
13 | CC(C)(C)c1ccc(C(=O)Nc2cc(Cl)c(-c3ccoc3)cc2C(=O)O)cc1 [Compound 4x] | 0.51 ± 0.06 µM |  | > 25 µM |  | 3.1 ± 2.8% | 73.7 ± 3.7% | 4.2 ± 0.4 µM |  |  |  | 
14 | CC(C)(C)c1ccc(C(=O)Nc2cc(Cl)c(-c3ccc4c(c3)OCCO4)cc2C(=O)O)cc1 [Compound 4y] |  |  |  |  |  |  |  | 26.6 ± 0.4% | 0.6 ± 0.09 µM | 98 ± 1.2% | > 25 µM
15 | CC(C)(C)c1ccc(C(=O)Nc2cc(Cl)c(-c3ccc4c(c3)OCO4)cc2C(=O)O)cc1 [Compound 4z] | 3.9 ± 0.1 µM |  | > 25 µM |  | 23.9 ± 2.5% | 89.8 ± 1.1% | 3.0 ± 0.3 µM |  |  |  | 
